bCat nuc transl: modulators of beta-catenin nuclear translocation; nuclear translocation activity, % at 5 µM; AID 1665; actives 0.3% (n = 190,000); HeLa beta-catenin nuclear translocation, immunofluorescence imaging;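 active means nuclear translocation activity above 50% at 5 µM, with a well cell count of 50 or more; inconclusive means wells under 50 cells across six images, flagged as toxic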;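 further: per-cell ratio of nuclear to cytoplasmic median beta-catenin stain intensity; plate controls were DMSO negative control for no effect and GSK-3 inhibitor IX positive control for full effect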
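Test system: human HeLa cells, native beta-catenin. Compound dosing: 5 µM primary single dose, 0.1% DMSO, 0.02–20 µM confirmation series. Incubation: compound exposure 24 h at 37°C. Detection: beta-catenin immunostaining with DAPI counterstain, 20x imaging, 6 fields/well. Read-out basis: Nuclear/cytoplasmic beta-catenin signal ratio, % activation.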
HSV augment: increases HSV replication in cells. HSV replication augmentation in cells, fold increase. maximum fold increase. actives 0.005% (n = 220,000). AID 1956; in the data active means maximum fold increase above about 1.5; inconclusive means no clear call, values can overlap the other calls; tested in PC3 cells
Dynein transport: dynein cargo transport inhibition; 3617.4 mouse cells, GR-EGFP nuclear translocation imaging; test concentration mostly 20 µM; stimulated with dexamethasone, 1 µM; hits give low values; z-score, hits read low; actives 0.47% (n = 220,000);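 active means plate z-score of nuclear minus cytoplasmic receptor signal below a set negative limit, without overly bright fluorescence or cell loss, cut at about -3.5 in these data, passing the limit was not always enough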;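 further: z-score of nuclear minus cytoplasmic ring GR-EGFP intensity difference per well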
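Also added – dexamethasone, 1.0 µM final · Buffer or medium – tet-free, stripped-serum medium · Schedule – induction 48 h, compound 1 h, agonist 30 min · Detection – formaldehyde fixation, Hoechst nuclear stain, 10x automated fluorescence imaging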
MT stabilizer: stabilizes microtubules in HeLa cells | HeLa tubulin immunostaining HCS, 24 h; share of cells brighter than vehicle mean+2SD | % tubulin-high responders, % at 10 µM | actives 0.83% (n = 200,000);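 active means plate Z-score above 3 for both tubulin-high and condensed-nucleus cell shares, with cell loss under 80%, at 10 µM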;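 further: anti alpha tubulin signal scored within the nucleus-defined area of each cell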
Lmaj promast: reduces viability of Leishmania major promastigotes; resazurin fluorescence viability; inhibition, % at 10 µM; actives 9% (n = 200,000); AID 1063; in the data active means inhibition above about 50%;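 further: promastigotes grown with compound for 44 hours at 28 °C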
* hit, by the source's call; i = inactive; ? = inconclusive; . = no result shown. Compounds with a hit are over-represented: about 8.9% of the library has one in this group of screens.

SMILES | bCat nuc transl | HSV augment | Dynein transport | MT stabilizer | Lmaj promast
O=S(=O)(NC1CCN(Cc2ccccc2)CC1)c1cccc2cccnc12 | -1.8 | i | 0.249 | 5.2 | 66.7*
CCOC(=O)C1(CCOc2ccccc2)CCN(Cc2nccn2CC)CC1 | -1.1 | i | -0.933 | 3.7 | 31.2
CSc1ncccc1C(=O)N1CCCC(C(=O)c2cc(F)ccc2F)C1 (centres undefined) | -1.7 | i | 1.39 | 2.4 | 2.7
CC(=O)Nc1ccc(OC(=O)c2cc3cc(Br)cc(Br)c3oc2=O)cc1 | -1.6 | i | 0.331 | 1.8 | 45.8
CC(=O)CSc1ccc(-c2nc3cc(C)c(C)cc3[nH]2)cn1 | 0.0 | i | 0.819 | 2.5 | 80.2*
COc1cc(CNCCCN2CCOCC2)ccc1OCC(=O)Nc1cccc(C(F)(F)F)c1 | 1.1 | i | -0.384 | 2.0 | 100.5*
N#C/C(=C/c1cn(-c2ccccc2)nc1-c1cccc(OCc2ccc(F)cc2)c1)C(=O)NCCCn1ccnc1 | -0.6 | i | 0.495 | 6.9 | 100.4*
CC(C)C(=O)N1CCC(c2nc(-c3ccc(S(=O)(=O)N4CCN(C)CC4)cc3)no2)CC1 | 1.8 | i | -0.63 | 2.2 | -1.2
CCN(CC)C(=S)Nc1ccc([N+](=O)[O-])cc1 | 1.5 | i | 0.414 | 1.6 | 59.2*
COc1ccc(N=C2SC(CC(=O)Nc3ccccc3)C(=O)N2CC2CCCO2)cc1 (centres undefined) | -1.5 | i | 2.8 | 8.7 | 63.4*
O=C(CN1C(=O)/C(=C/c2c(F)cccc2Cl)Oc2ccccc21)NCc1ccco1 | 3.2 | . | 1 | 19.4* | 26.6
CCN1CCCC1CNC(=O)CS(=O)(=O)Cc1nc(-c2ccccc2C)oc1C (centres undefined) | -2.3 | i | -0.79 | 8.7 | 3.9
CCOC(=O)N1CCC(=NNc2ccnc3cc(Cl)ccc23)CC1 | 0.9 | i | 1.68 | 2.4 | 61.4*
CCCCn1c(SCC(=O)Nc2nnc(CC)s2)nc2ccccc2c1=O | -1.0 | i | 0.719 | 4.1 | -3.4
COc1ccc(OC)c(C(=O)CN2CCN(S(=O)(=O)c3ccc(Br)cc3)CC2)c1 | . | i | 0.55 | 2.3 | 0.0
O=C(CN(c1ccccc1)S(=O)(=O)c1ccccc1)N1CCN(Cc2ccc3c(c2)OCO3)CC1 | . | i | 2.29 | 2.3 | 72.0*
CCN(CC)c1ccc(NC(=O)c2cc(Cl)ccc2OC)cc1 | . | i | -0.57 | 1.7 | 99.3*
COc1ccc(-c2[nH]c(-c3ccc(SC)cc3)nc2SCC(=O)Nc2nccs2)cc1 | -3.0 | i | 3.75 | 5.5 | 95.5*
NC(=O)NC(=O)CSc1nc(-c2ccccc2)c(-c2ccccc2)n1CC1CCCO1 (centres undefined) | -4.3 | i | 0.591 | 2.3 | 46.7
O=[N+]([O-])c1cccc(N/N=C/c2cccc(O)c2O)c1 | 8.5 | i | -0.279 | 3.5 | 90.1*
COc1ccccc1-c1cc(C(=O)N/N=C/c2cccs2)c2ccccc2n1 | . | . | -0.0498 | 1.6 | 50.9*
Cc1nn(-c2cc(N3CCOCC3)ccc2N)c(=O)c2ccccc12 | . | i | 0.875 | 2.3 | 4.5
COC(=O)c1cn(C(=O)c2ccc(C)cc2C)c2ccccc12 | -2.0 | i | -0.681 | 15.4* | 15.0
Cc1cccc(N2CCN(C(=O)c3cc4n(n3)C(C(F)(F)F)CC(c3ccco3)N4)CC2)c1C (centres undefined) | -2.4 | i | -0.725 | 7.2 | 67.5*
O=C(N=Nc1c(O)[nH]c2ccc(Br)cc12)c1ccccc1-n1cccc1 | 153.5* | . | 1.07 | 10.1 | 24.3
SMILES | bCat nuc transl | HSV augment | Dynein transport | MT stabilizer | Lmaj promast
CCNCCNc1ccc(Cl)cc1[N+](=O)[O-] | . | i | 0.195 | 4.0 | 59.6*
COc1cc(/C=N/NC(=O)c2cccc([N+](=O)[O-])c2)ccc1OCc1ccccc1 | -5.0 | i | 0.00815 | 2.8 | -4.5
N/C(Cc1ccc([N+](=O)[O-])cc1)=N\OC(=O)c1ccc(Br)cc1 | 1.3 | i | 0.535 | 2.4 | 2.4
O=C(N1CCN(c2cccc(Cl)c2)CC1)C1(S(=O)(=O)c2ccc(Cl)cc2)CC1 | -9.8 | i | -0.805 | 3.6 | 98.7*
COc1ccc(C)cc1N(C(=O)c1ccccc1)c1nc2ccccc2s1 | 4.9 | i | 0.341 | 4.9 | 21.1
COc1ccc(C(C[N+](=O)[O-])C2(c3ccc(OC)c(OC)c3)C(=O)c3ccccc3C2=O)cc1 (centres undefined) | 0.2 | i | -2.97 | 3.6 | 99.7*
CCSc1nnc(-c2cccnc2)n1Cc1ccco1 | -1.3 | i | -1.02 | 2.6 | -3.0
CN1CCN(CCCC(=O)c2ccc(C3CCCC3)cc2)CC1 | -0.9 | . | -0.818 | 2.3 | 97.1*
CC1=CC(C)(C)Nc2ccc(OC(=O)CN3C(=O)CCC3=O)cc21 | -2.8 | i | -2.73 | 6.3 | 100.4*
CCC(C)NCCOCCOc1ccccc1-c1ccccc1 (centres undefined) | 0.7 | i | -0.468 | 1.3 | 85.4*
O=C(c1ccc2[nH]c3c(c2c1)CCCC3)N1CCN(c2ccc(F)cc2)CC1 | 0.4 | i | -0.741 | 2.0 | 60.1*
CCn1c(=O)cc(SCC(=O)N2CCN(C3CCCCC3)CC2)c2ccccc21 | 1.8 | i | 1.81 | 3.0 | 51.4*
c1ccc(N(c2ccccc2)c2nc(-n3ccnc3)nc(-n3ccnc3)n2)cc1 | -4.8 | i | 0.713 | 5.7 | 28.1
COC(=O)c1cnc(NNS(=O)(=O)c2ccc(Cl)cc2)nc1C(F)(F)F | 0.3 | i | -0.279 | . | .
COC(=O)c1ccc(C(=O)OC)c(NC(=S)N2CCN(c3cccc(Cl)c3)CC2)c1 | . | i | 1.34 | 2.2 | 73.6*
COc1cc(C(=O)N/N=C/c2ccsc2C)cc(OC)c1OC | 162.9* | i | -0.403 | 11.4 | -3.0
Cc1ccc(CN2C(=O)c3ccccc3C2C(=O)NCc2cccnc2)cc1 (centres undefined) | . | i | 1.91 | 1.3 | 5.5
COc1cc(/C=N/OCC(=O)NC2CCCCC2C)ccc1OCc1ccc(Cl)cc1 (centres undefined) | . | i | 0.435 | 1.2 | 82.9*
COC(=O)c1c(NC(=O)/C=C/c2ccc3c(c2)OCO3)sc(C)c1C | 2.1 | i | 1.23 | 4.4 | -7.0
Cc1ccc(Cl)cc1N1CCN(S(=O)(=O)c2ccc3[nH]c(=O)c(=O)[nH]c3c2)CC1 | -0.3 | i | 0.585 | 2.9 | -1.8
Cc1ccc(-n2c(=S)[nH]c3c(oc4ccccc43)c2=O)cc1 | -2.1 | i | -1.27 | 2.3 | -6.6
CCOC(=O)c1[nH]c2c(c1C)C(=O)CC(c1ccco1)C2 (centres undefined) | 117.9* | i | -0.221 | 7.0 | 6.4
O=c1c(C(c2ccccc2)c2c(O)nc3n(c2=O)CCCS3)c(O)nc2n1CCCS2 | -0.5 | i | 0.113 | 4.4 | -4.1
O=[N+]([O-])c1ccccc1N/N=C/c1cccc(O)c1O | 1.8 | i | -0.905 | . | .
O=C(O)c1cc([N+](=O)[O-])ccc1NCCO | -0.8 | i | -0.66 | 1.6 | 56.0*
COc1ccccc1C(=O)O/N=C(\N)c1ccc(Cl)cc1 | . | i | 1.08 | 1.2 | 6.6
N/C(Cc1ccccc1Sc1ccccc1)=N\O | 0.8 | i | -0.11 | 3.1 | 2.7
CC(C)Cn1c(N)c(C(=O)COC(=O)c2ccc([N+](=O)[O-])o2)c(=O)n(C)c1=O | -0.2 | i | -1.48 | 7.0 | 87.8*
S=C1COC(c2ccccc2)N1c1ccccc1 (centres undefined) | -0.2 | i | -0.615 | 3.1 | -2.7

Compound activity (PubChem)
